Test results reported in ChEMBL document CHEMBL5352430, “Multi-parameter optimization: Development of a morpholin-3-one derivative with an improved kinetic profile for imaging monoacylglycerol lipase in the brain” (Eur J Med Chem, 2022).

What was measured:
[1] = Drug uptake in mouse brain assessed as standardized uptake value measured after 2 mins; type: ADME, tissue-based; details: in vivo
Outline: (§1)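 Mouse dynamic PET. Tracer at 6.33–14.42 nmol/kg given by tail-vein injection; 60 min scan started 1 min later. Data expressed as SUV, i.e. decay-corrected regional radioactivity normalized to injected dose and body weight. Blocking: MAGLi432 at 5 mg/kg in DMSO/Tween80/saline 1/1/8, injected 5 min before tracer.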

[2] = Drug uptake in Mdrla/b-Bcrp KO mouse pretreated with MAGLi432; type: ADME; details: in vivo; outline: as §1
[3] = Drug uptake in rat brain in presence of SAR127303; type: ADME, tissue-based; details: in vitro
[4] = Drug uptake in Mdrla/b-Bcrp KO mouse; type: ADME; details: in vivo; outline: as §1
[5] = Drug uptake in rat brain thalamus; type: ADME, tissue-based; details: in vitro
[6] = Drug uptake in rat brain in presence of PF-06795071; type: ADME, tissue-based; details: in vitro
[7] = Drug uptake in rat brain cortex; type: ADME, tissue-based; details: in vitro
[8] = Drug uptake in rat brain hippocampus; type: ADME, tissue-based; details: in vitro
[9] = Drug uptake in rat brain striatum; type: ADME, tissue-based; details: in vitro
[10] = Drug uptake in wild type mouse after 20 mins; type: ADME; details: in vivo; outline: as §1
[11] = Drug uptake in mouse brain assessed as maximum standardized uptake value measured after 60 mins; type: ADME, tissue-based; details: in vivo, 1 h; outline: as §1
[12] = Drug uptake in rat brain cerebellum; type: ADME, tissue-based; details: in vitro
[13] = Drug uptake in MAGL knock out mouse; type: ADME; details: in vivo; outline: as §1
[14] = Lipophilicity, logD of the compound at pH 7.4 by shake flask assay; type: physicochemical; details: buffer
[15] = Drug uptake in rat brainstem; type: ADME, tissue-based; details: in vitro

SUV [1]	Drug uptake [2]	Drug uptake [3]	Drug uptake [4]	Drug uptake [5]	Drug uptake [6]	Drug uptake [7]	Drug uptake [8]	Drug uptake [9]	Drug uptake [10]	SUVmax [11]	Drug uptake [12]	Drug uptake [13]	logD [14]	Drug uptake [15]	Compound
0.72															O=C1CO[C@H]2CCN([11C](=O)N3CC(OCc4ccc(C(F)(F)F)cc4Cl)C3)C[C@H]2N1
1.67	Not Active	Not Active	Active	Active	Not Active	Active	Active	Active	Active	0.4	Active	Not Active	2.65	Not Active	O=C1CO[C@H]2CCN([11C](=O)N3CC(CCc4c(F)cccc4C(F)(F)F)C3)C[C@H]2N1
